# In the M2OR odorant receptor database:
# Key:
# Conditions in all cases: stereoisomer not certain
# [1] = molecular target: T1, OR8D1 (Homo sapiens) (UniProt Q8WZ84)
# T1 sequence (whole entry): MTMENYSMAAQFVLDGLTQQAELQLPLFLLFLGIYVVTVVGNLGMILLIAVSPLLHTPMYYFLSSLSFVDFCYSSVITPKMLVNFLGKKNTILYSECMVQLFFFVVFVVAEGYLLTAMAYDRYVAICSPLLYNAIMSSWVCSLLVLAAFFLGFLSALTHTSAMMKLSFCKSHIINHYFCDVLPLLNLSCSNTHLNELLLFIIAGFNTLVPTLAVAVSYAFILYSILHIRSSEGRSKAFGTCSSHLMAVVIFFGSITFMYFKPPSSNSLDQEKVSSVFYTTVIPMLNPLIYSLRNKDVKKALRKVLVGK
# In short: (§1)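 Each entry records the cell line, G-protein, co-transfected protein and tags used. Methods varied with the source, often transient luciferase assays in mammalian cell lines. A receptor–molecule pair is called responsive (active) if the original authors judged its signal statistically different from baseline and non-responsive (inactive) otherwise.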
# [2] = molecular target: OR8B8 (Homo sapiens) (UniProt Q15620)
# In short: as §1
# [3] = molecular target: OR8D2 (Homo sapiens) (UniProt Q9GZM6)
# In short: as §1
# [4] = molecular target: OR8D4 (Homo sapiens) (UniProt Q8NGM9)
# In short: as §1
# [5] = molecular target: OR8G1 (Homo sapiens) (UniProt Q15617)
# In short: as §1
# [6] = molecular target: OR8G5 (Homo sapiens) (UniProt Q8NG78)
# In short: as §1
# [7] = tested on: OR8B8 L101P
# In short: as §1
# [8] = tested on: OR8D1 C127G L194P
# In short: as §1
# [9] = tested on: OR8D1 L194P
# In short: as §1
# [10] = tested on: OR8D4 C120Y R133K
# In short: as §1
# OR8D2 (Homo sapiens), sequence (Q9GZM6 whole entry): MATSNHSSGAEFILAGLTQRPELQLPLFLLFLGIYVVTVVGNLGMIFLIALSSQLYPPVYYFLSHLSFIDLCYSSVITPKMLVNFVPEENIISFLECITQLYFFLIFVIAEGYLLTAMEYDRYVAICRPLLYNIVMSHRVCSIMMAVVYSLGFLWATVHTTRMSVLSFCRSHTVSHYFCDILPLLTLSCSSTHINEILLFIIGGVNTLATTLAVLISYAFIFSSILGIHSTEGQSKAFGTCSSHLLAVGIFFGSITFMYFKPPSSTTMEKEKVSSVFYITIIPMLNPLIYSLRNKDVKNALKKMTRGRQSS
# OR8B8 (Homo sapiens), sequence (Q15620 whole entry): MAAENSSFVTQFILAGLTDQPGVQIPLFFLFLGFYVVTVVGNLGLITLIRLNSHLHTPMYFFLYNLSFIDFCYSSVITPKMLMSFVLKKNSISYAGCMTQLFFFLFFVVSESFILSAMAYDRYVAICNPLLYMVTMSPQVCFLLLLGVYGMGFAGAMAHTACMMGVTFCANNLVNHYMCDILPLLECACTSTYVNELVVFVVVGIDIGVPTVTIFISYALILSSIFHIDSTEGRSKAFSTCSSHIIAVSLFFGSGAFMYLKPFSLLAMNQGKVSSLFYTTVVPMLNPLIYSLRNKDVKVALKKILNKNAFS
# OR8G5 (Homo sapiens), sequence (Q8NG78 whole entry): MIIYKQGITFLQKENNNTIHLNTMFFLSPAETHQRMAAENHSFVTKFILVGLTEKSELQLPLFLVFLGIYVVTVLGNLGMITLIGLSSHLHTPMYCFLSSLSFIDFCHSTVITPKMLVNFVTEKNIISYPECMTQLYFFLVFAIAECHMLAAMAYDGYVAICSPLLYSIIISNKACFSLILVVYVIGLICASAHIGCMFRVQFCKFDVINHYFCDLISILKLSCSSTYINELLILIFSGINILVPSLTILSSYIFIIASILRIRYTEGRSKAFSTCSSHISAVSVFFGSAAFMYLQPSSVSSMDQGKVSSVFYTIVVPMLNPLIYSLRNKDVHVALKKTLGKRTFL
# OR8G1 (Homo sapiens), sequence (Q15617 whole entry): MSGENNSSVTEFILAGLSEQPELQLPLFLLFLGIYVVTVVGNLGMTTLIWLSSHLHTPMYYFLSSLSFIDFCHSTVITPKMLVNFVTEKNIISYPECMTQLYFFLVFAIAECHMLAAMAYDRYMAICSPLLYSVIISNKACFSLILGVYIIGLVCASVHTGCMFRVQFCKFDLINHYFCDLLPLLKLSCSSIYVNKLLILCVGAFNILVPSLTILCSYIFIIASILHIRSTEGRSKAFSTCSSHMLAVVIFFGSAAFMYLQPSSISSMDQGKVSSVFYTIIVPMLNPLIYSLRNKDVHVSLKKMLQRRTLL
# OR8D4 (Homo sapiens), sequence (Q8NGM9 whole entry): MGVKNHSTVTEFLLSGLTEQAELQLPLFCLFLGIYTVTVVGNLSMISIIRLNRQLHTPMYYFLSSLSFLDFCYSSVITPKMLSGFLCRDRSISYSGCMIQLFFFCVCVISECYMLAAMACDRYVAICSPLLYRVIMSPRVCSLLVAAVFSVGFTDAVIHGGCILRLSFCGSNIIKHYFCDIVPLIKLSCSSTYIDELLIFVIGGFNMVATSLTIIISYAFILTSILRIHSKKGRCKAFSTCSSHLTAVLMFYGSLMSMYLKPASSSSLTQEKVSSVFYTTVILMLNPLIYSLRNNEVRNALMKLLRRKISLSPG
# OR8B8 L101P, sequence (as listed by the source, stated change not applied): as the sequence (Q15620 whole entry) above, with L101P counted along it
# OR8D1 L194P, sequence (as listed by the source, stated change not applied): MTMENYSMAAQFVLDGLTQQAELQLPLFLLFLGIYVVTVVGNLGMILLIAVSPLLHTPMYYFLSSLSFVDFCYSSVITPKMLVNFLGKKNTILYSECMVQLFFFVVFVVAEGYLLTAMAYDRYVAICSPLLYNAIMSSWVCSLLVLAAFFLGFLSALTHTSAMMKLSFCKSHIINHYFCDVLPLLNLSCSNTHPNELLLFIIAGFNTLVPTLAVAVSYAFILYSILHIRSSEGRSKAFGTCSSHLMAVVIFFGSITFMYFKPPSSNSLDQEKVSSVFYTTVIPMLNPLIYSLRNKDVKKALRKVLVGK
compound,measurement,setting,value
Cc1ccccc1O,odorant receptor agonist call,[1],inactive
O=Cc1ccc2c(c1)OCO2,odorant receptor agonist call,[1],inactive
SCc1ccco1,odorant receptor agonist call,[1],inactive
Cc1ccc(O)c(C)c1,odorant receptor agonist call,[1],inactive
CSSC,odorant receptor agonist call,[1],inactive
NCC(=O)c1ccccc1,odorant receptor agonist call,[1],inactive
Cc1c([N+](=O)[O-])c(C)c([N+](=O)[O-])c(C(C)(C)C)c1[N+](=O)[O-],odorant receptor agonist call,[2],inactive
same,odorant receptor agonist call,[1],inactive
same,odorant receptor agonist call,[3],inactive
same,odorant receptor agonist call,[4],inactive
same,odorant receptor agonist call,[5],inactive
same,odorant receptor agonist call,[6],inactive
C=CCc1ccc(OC)cc1,odorant receptor agonist call,[1],inactive
C=CCSSCC=C,odorant receptor agonist call,[1],inactive
COc1ccc(C=O)cc1,odorant receptor agonist call,[1],inactive
C=CCOC(=O)Cc1ccccc1,odorant receptor agonist call,[2],inactive
same,odorant receptor agonist call,[7],inactive
same,odorant receptor agonist call,[1],inactive
same,odorant receptor agonist call,[8],inactive
same,odorant receptor agonist call,[9],inactive
same,odorant receptor agonist call,[3],inactive
same,odorant receptor agonist call,[4],inactive
same,odorant receptor agonist call,[10],inactive
same,odorant receptor agonist call,[5],inactive
same,odorant receptor agonist call,[6],inactive
CCOC(=O)Cc1ccccc1,odorant receptor agonist call,[1],inactive
